In article PMC6688905 (Journal of medicinal chemistry, 2018):
“Also recorded” adds a separate entry of the source.

What was measured:
[1] = test system: AKT phosphorylation (Ser473, Thr308) in EGF-stimulated HeLa cells; assay: PI3K inhibition in live cells, Western blot of AKT phosphorylation; format: cell-based; conditions: serum-starved HeLa cells, 10 min pretreatment, EGF stimulation
In short: (§1)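 HeLa cells were serum-starved overnight, then pretreated 10 min with test compound at the indicated concentrations and stimulated with 10 ng mL−1 EGF for 5 min. Cells were lysed in boiling SDS sample buffer and protein was quantified at 660 nm. Equal protein was run on SDS-PAGE, Western-blotted with ECL detection, and probed for AKT, pAKT Ser473/Thr308, ERK1/2, pERK1/2 Thr202/Tyr204, EGFR, pEGFR Tyr1068 and GAPDH.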

[2] = test system: EGFR and ERK1/2 phosphorylation in EGF-stimulated HeLa cells; assay: PI3K inhibition in live cells, Western blot of EGFR and ERK1/2 phosphorylation; format: cell-based; conditions: serum-starved HeLa cells, 10 min pretreatment, EGF stimulation
In short: as §1

PI3Kα = PI3Kα (Homo sapiens, UniProt P42336); assay: KINOMEscan kinase selectivity panel; format: binding; conditions: 1 μM
Sequence of PI3Kα (P42336 whole entry): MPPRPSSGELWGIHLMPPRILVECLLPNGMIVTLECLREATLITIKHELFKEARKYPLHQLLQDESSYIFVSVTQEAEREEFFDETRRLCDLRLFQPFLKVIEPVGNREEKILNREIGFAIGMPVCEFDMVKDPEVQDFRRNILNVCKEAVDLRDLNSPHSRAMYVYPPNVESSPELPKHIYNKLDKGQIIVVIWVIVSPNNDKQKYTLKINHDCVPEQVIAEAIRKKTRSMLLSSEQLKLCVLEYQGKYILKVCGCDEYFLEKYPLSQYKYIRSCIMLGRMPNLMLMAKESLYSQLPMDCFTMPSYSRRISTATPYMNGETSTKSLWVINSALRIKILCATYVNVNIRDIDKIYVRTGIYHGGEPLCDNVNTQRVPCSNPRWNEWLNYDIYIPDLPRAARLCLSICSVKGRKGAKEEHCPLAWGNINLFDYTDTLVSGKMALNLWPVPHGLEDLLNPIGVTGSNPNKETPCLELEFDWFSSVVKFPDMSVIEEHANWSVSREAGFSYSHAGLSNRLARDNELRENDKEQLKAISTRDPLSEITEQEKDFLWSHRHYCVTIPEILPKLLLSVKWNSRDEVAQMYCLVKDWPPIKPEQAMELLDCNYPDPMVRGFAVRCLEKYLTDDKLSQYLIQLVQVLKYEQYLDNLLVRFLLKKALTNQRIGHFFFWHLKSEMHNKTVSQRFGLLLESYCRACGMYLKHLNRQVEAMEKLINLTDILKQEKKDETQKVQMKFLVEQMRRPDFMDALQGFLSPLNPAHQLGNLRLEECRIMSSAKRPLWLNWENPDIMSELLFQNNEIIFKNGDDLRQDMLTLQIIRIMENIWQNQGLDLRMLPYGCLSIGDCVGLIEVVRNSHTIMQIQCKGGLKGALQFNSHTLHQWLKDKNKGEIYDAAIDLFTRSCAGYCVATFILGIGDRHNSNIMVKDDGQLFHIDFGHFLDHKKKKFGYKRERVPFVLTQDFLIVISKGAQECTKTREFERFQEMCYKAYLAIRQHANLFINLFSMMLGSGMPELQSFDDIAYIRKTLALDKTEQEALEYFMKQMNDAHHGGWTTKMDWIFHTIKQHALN

[3] = behaviour in buffer at higher concentrations; format: physicochemical
[4] = molecular target: T1, Polo-like kinase 4 (PLK4) (Homo sapiens, UniProt O00444); assay: KINOMEscan kinase selectivity panel; format: binding; conditions: 1 μM
T1 sequence (O00444 1-970): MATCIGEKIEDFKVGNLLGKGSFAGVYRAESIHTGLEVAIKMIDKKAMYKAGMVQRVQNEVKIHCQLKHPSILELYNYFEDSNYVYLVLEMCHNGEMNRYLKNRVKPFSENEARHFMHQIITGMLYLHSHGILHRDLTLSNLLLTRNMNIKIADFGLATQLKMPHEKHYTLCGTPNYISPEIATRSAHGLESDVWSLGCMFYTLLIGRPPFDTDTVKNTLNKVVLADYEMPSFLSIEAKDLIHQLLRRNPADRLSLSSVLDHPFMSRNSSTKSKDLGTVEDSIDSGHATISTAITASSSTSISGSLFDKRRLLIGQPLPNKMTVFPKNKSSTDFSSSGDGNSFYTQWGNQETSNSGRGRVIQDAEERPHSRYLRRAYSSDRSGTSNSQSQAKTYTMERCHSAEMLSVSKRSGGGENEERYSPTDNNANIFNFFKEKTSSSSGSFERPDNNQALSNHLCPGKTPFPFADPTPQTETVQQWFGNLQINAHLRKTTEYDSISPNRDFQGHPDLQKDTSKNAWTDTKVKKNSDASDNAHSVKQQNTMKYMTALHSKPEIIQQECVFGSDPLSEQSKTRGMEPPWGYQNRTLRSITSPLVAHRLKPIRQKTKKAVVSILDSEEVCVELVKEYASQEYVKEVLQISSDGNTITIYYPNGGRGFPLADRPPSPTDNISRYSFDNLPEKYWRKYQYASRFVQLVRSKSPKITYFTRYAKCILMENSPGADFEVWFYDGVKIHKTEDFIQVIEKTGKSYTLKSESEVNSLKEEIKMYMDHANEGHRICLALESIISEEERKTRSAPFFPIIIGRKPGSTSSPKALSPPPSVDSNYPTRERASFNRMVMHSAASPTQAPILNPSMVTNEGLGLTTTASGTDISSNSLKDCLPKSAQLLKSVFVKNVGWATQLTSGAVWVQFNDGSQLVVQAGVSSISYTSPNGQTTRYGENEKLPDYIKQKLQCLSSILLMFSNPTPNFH

[5] = molecular target: c-Jun N-terminal kinase 1 (JNK1) (Homo sapiens, UniProt P45983); assay: KINOMEscan kinase selectivity panel; format: binding; conditions: 1 μM
Sequence of c-Jun N-terminal kinase 1 (JNK1) (P45983 whole entry): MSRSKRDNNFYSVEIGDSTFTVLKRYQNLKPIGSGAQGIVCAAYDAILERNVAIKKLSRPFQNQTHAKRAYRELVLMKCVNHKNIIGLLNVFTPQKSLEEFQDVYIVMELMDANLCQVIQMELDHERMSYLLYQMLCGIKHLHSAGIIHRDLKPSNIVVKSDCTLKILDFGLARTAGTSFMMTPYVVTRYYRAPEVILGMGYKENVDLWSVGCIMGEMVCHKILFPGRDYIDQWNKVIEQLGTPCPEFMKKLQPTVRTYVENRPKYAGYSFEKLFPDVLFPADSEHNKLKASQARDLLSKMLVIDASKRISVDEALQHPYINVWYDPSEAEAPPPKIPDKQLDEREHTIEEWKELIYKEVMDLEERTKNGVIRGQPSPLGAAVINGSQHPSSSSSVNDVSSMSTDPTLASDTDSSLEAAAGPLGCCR

[6] = molecular target: c-Jun N-terminal kinase 3 (JNK3) (Homo sapiens, UniProt P53779); assay: KINOMEscan kinase selectivity panel; format: binding; conditions: 1 μM
Sequence of c-Jun N-terminal kinase 3 (JNK3) (P53779 whole entry): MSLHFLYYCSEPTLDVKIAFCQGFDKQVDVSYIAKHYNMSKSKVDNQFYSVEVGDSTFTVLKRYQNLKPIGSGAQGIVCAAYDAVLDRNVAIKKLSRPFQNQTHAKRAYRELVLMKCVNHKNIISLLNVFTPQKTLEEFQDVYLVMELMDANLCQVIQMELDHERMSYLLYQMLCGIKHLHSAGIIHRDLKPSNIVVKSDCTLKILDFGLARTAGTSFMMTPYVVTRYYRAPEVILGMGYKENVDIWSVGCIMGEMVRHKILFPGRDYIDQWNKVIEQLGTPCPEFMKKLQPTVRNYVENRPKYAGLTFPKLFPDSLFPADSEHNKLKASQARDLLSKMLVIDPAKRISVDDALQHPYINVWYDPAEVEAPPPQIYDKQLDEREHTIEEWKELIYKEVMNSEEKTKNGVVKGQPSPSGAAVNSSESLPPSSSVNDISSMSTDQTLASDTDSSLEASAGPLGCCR

PI3Kα (p110α/p85α) = PI3Kα (p110α/p85α) (Homo sapiens, UniProt P42336); assay: MS timecourse for covalent modification of PI3K; conditions: 4 μM neolymphostin A with 2 μM PI3Kα
Sequence of PI3Kα (p110α/p85α) (P42336 whole entry, species assumed): as the sequence (P42336 whole entry) above
Sequence of PI3Kα (p110α/p85α) (P27986 whole entry partner, species assumed): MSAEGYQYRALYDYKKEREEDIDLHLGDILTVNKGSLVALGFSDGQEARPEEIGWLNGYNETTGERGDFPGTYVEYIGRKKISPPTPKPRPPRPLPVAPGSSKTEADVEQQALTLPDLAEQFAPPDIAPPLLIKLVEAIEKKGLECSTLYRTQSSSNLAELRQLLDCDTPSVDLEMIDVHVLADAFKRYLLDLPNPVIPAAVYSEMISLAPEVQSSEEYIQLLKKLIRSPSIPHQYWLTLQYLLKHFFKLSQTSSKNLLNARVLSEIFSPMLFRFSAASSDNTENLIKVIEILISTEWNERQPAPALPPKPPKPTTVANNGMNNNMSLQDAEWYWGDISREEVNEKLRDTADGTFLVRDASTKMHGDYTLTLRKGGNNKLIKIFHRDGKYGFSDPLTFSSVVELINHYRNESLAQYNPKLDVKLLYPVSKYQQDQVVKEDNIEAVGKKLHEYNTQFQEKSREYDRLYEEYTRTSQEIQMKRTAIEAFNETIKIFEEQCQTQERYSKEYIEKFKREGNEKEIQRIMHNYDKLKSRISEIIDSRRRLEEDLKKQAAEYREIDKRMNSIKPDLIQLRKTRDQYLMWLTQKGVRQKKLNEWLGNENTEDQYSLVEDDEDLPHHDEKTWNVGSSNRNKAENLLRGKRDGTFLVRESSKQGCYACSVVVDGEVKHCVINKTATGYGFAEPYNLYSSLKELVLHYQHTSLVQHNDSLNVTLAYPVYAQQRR

[7] = molecular target: c-Jun N-terminal kinase 2 (JNK2) (Homo sapiens, UniProt P45984); assay: KINOMEscan kinase selectivity panel; format: binding; conditions: 1 μM
Sequence of c-Jun N-terminal kinase 2 (JNK2) (P45984 whole entry): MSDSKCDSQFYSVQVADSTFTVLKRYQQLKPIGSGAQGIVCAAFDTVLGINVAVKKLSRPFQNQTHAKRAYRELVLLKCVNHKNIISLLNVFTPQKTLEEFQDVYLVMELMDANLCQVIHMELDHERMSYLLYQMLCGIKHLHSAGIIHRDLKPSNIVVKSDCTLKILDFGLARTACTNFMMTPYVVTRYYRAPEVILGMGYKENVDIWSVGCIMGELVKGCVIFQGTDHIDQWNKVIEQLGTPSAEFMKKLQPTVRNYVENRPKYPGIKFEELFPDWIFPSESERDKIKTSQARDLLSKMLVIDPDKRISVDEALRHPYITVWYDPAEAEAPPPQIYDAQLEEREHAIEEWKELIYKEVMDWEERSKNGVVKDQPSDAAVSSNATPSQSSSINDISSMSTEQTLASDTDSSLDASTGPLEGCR

[8] = test system: National Cancer Institute 60-cell line panel; assay: NCI 60-cell line anticancer screen; format: cell-based; conditions: read-out: GI50 values
In short: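 Cancer cell lines covering leukemia, non-small cell lung, colon, CNS, melanoma, ovarian, renal, prostate and breast were tested with 5-point dose-response curves, top concentration 50 μM. GI50, TGI and LC50 were calculated from the curves.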

aurora kinase A (AURKA) = molecular target: T2, aurora kinase A (AURKA) (Homo sapiens, UniProt O14965); assay: KINOMEscan kinase selectivity panel; format: binding; conditions: 1 μM
T2 sequence (O14965 1-403): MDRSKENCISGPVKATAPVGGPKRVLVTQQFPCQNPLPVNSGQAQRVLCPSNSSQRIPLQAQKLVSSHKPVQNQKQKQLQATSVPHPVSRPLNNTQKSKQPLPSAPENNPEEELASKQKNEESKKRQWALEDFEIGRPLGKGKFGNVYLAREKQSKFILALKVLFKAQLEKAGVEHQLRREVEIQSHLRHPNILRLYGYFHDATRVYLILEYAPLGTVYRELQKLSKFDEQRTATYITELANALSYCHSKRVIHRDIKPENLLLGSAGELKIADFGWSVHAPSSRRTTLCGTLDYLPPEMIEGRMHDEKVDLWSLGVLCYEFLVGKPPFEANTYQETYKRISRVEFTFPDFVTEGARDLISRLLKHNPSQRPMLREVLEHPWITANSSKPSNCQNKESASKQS

aurora kinase B (AURKB) = aurora kinase B (AURKB) (Homo sapiens, UniProt Q96GD4); assay: KINOMEscan kinase selectivity panel; format: binding; conditions: 1 μM
Sequence of aurora kinase B (AURKB) (Q96GD4 whole entry): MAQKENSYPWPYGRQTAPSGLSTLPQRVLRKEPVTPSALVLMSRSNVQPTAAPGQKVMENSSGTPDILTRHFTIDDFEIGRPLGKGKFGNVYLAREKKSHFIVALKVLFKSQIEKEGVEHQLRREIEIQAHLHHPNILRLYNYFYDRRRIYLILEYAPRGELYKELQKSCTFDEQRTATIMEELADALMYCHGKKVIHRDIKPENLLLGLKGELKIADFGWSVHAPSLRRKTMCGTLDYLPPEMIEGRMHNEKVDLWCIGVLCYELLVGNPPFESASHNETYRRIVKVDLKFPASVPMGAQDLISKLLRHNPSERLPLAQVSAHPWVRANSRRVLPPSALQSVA

[9] = NMR-based reactivity of electrophile toward Nα-acetyl lysine; format: physicochemical; conditions: 100 mM phosphate buffer pH 7.4, ten-fold excess of N^α-acetyl lysine, 25 °C

SMILES: CC(C)C(=O)Nc1cc(N)c2c3c(cc(C(=O)CCO)nc13)C=N2 [neolymphostinol]
- effect on AKT phosphorylation [1]: largely unaffected

SMILES: COC[C@H]1OC(=O)c2coc3c2[C@@]1(C)C1=C(C3=O)[C@@H]2CCC(=O)[C@@]2(C)C[C@H]1OC(C)=O [wortmannin, reference compound]
- effect on AKT phosphorylation [1]: blocked phosphorylation of AKT on Ser473 and Thr308
- effect on EGFR or ERK1/2 phosphorylation [2]: without affecting phosphorylation of EGFR or ERK1/2

SMILES: CO/C=C/C(=O)c1cc2c3c(c(N)cc(NC(=O)C(C)C)c3n1)N=C2 [neolymphostin, neolymphostin A]
- % vs. control (PI3Kα): 0%
- solubility behaviour [3]: appears to aggregate and “crash out” of solution at higher concentrations in buffer
- % vs. control [4]: 0.95%
- % vs. control [5]: 0.25%
- % vs. control [6]: 0.2%
- time to complete covalent modification of the kinase (PI3Kα (p110α/p85α)): ≤ 2 min
- % vs. control [7]: 0.15%
- effect on AKT phosphorylation [1]: blocked phosphorylation of AKT at S473 and T308
- GI50 [8]: 6 to 840 nM
- % vs. control (aurora kinase A (AURKA)): 1.5%
- % vs. control (aurora kinase B (AURKB)): 1.9%
- effect on EGFR or ERK1/2 phosphorylation [2]: did not affect phosphorylation of EGFR or ERK1/2; also recorded: no apparent effect

SMILES: CO/C=C/C(=O)c1ccccn1 [compound 6, (E)-3-methoxy-1-(pyridin-2-yl)prop-2-en-1-one]
- reaction with N^α-acetyl lysine [9]: no reaction was observed
